The values that follow come from PubChem BioAssay AID504535 (Broad Institute, 2011).

Test [1] in a line: inhibitors of HMLE_shECad breast CSC-like cells, dose response, cell-based, CellTiter-Glo luminescence, primary HTS retest, dry powder, set 5 (AID 504535). To be noted: HMLE_shECad viability, CellTiter-Glo luminescence, 72 h. The essentials: (§1)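 Assay system – HMLE_shECad model of breast cancer stem cells · Timing – about 72 h compound exposure at 37 °C, 5% CO2 · Technique – CellTiter-Glo luminescence · Read-out – cell viability from luminescent ATP signal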
(In ATP-based viability assays light output follows the ATP content of the culture.)

Test [2] concerns HMLE_shECad viability, CellTiter-Glo luminescence, 72 h. Described as above. The method in brief:
as §1

“And” between values parts separate entries of the source, which are not always exact repeats. Identical values can stand only once. Records with an inconclusive call do not appear. The source made the active and inactive calls.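 The calls were made as follows: active = luminescence drop with fitted half-effect dose at most ten times the top tested dose, in every repeat; inconclusive = repeats disagree, flat moderate inhibition, or unreliable curve fit; inactive = every repeat flat, too weak, or signal rising.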

For the compound `C/C(=C\C(=O)NC1=NCCS1)c1ccc(CC(C)C)cc1`, the activity change, negative = inhibition in test [1] (at 19.5 µM (top of the series)) is 3.46% (inactive).

On to `COCc1ccc(C(=O)Nc2nc(C)cs2)o1`, for which the activity change, negative = inhibition in test [1] (at 19.5 µM (top of the series)) was 1.05% (inactive).

Take `CC(C)c1ccc(/C=C/C(=O)N(C)C2=NCCS2)cc1`: the AC50 (as a rule, the midpoint of the concentration-response curve, whichever way the signal moves) in test [2] was 21.2 µM.

On to `Cc1csc(NC(=O)c2ccc(COCc3ccccc3)o2)n1`, for which, in test [2], the AC50 is 6.04 µM.

`Cc1csc(NCc2ccc(COc3ccccc3)o2)n1`: in test [1] (at 19.5 µM (top of the series)), the activity change, negative = inhibition was -11.4% (inactive).

Consider `COc1cccc(OCc2ccc(C(=O)Nc3nc(C)cs3)o2)c1`, for which the AC50 in test [2] is 0.348 µM.

For `CC(C)NC(=O)c1ccc(COc2ccccc2)o1`, the activity change, negative = inhibition in test [1] (at 19.5 µM (top of the series)) was -14.2% (inactive).

With `CC(C)c1ccc(/C=C/C(=O)NC2=NCCS2)cc1`, the AC50 in test [2] is 2.97 µM.

As for `CNC(=O)c1csc(NC(=O)c2ccc(COc3ccccc3)o2)n1`, in test [1] (at 19.5 µM (top of the series)), the activity change, negative = inhibition was -8.68% (inactive).

As to `Cc1csc(NC(=O)c2ccc(COc3ccccn3)o2)n1`, in test [2], the AC50 is 17.8 µM.

For the compound `Cc1ccc2cc(C(=O)NC3=NCCS3)n(C)c2c1`, the activity change, negative = inhibition in test [1] (at 30 µM (top of the series)) is -12.6% (inactive).

Regarding `Cn1c(C(=O)NC2=NCCS2)cc2ccccc21`, the activity change, negative = inhibition in test [1] (at 19.5 µM (top of the series)) was -9.82% (inactive).

As for `N#Cc1ccc(/C=C/C(=O)NC2=NCCS2)cc1`, the AC50 in test [2] was 29.2 µM.

With `O=C(Nc1nc(C(F)(F)F)cs1)c1ccc(COc2ccccc2)o1`, the AC50 in test [2] is 13.2 µM.

As for `C/C(=C\C(=O)NC1=NCCS1)c1ccc(C)cc1`, the activity change, negative = inhibition in test [1] (at 19.5 µM (top of the series)) was -1.94% (inactive).

Regarding `CCN(CC)C(=O)c1ccc(COc2ccccc2)o1`, in test [1] (at 19.5 µM (top of the series)), the activity change, negative = inhibition was 8.61% (inactive).

For the compound `Cc1csc(NC(=O)c2ccc(CCc3ccccc3)o2)n1`, the concentration at half-maximal activity (AC50) in test [2] was 0.895 µM.

As for `CC(C)Cc1ccc(/C=C/C(=O)NC2=NCCS2)cc1`, in test [2], the AC50 is 0.57 µM.

As to `CC(C)c1ccc(/C=C/C(=O)Nc2cncs2)cc1`, the AC50 in test [2] is 11.4 µM.

For `Cc1cc(Br)ccc1OCC(=O)N/N=C/c1ccc[nH]1`, the AC50 in test [2] was 3.76 µM.

For the compound `Cc1ccc(OCc2ccc(C(=O)Nc3nc(C)cs3)o2)cc1`, in test [2], the AC50 is 2.51 µM.

For `O=C(Nc1nncs1)c1ccc(COc2ccccc2)o1`, the activity change, negative = inhibition in test [1] (at 19.5 µM (top of the series)) is -7.89% (inactive).

Regarding `O=C(COc1c(Cl)cc(Cl)cc1Cl)N/N=C/c1ccc[nH]1`, the AC50 in test [2] was 1.44 µM.

Consider `Cc1csc(NC(=O)c2ccc(CNc3ccccc3)o2)n1`, for which the AC50 in test [2] was 0.676 µM.

Consider `N#Cc1csc(NC(=O)c2ccc(COc3ccccc3)o2)n1`, for which, in test [2], the AC50 was 18.1 µM.

With `Cc1cc(C)c(OCC(=O)N/N=C/c2ccc[nH]2)c(C)c1`, the half-maximal activity concentration (AC50) in test [2] is 9.43 µM.

On to `Cc1csc(NC(=O)c2ccc(COC3CCCCC3)o2)n1`, for which the AC50 in test [2] is 17 µM.

`CCc1ccc(/C=C/C(=O)NC2=NCCS2)cc1`: the half-maximal activity concentration (AC50) in test [2] is 1.67 µM.

For `Cc1csc(NC(=O)c2ccc(COc3cccc(S(C)(=O)=O)c3)o2)n1`, in test [1] (at 19.5 µM (top of the series)), the activity change, negative = inhibition was -13.6% (inactive).

Take `Cc1cccc(OCc2ccc(C(=O)Nc3nc(C)cs3)o2)c1`: in test [2], the AC50 was 0.259 µM and 0.332 µM.
